# Bioassay records from PubChem BioAssay.
# The full list was thinned out, with hits kept by preference.
# KDM4C inh = KDM4C (human) demethylase inhibition; GST-KDM4C 2-372, H3K9me3 peptide, LANCE TR-FRET; inhibition, % at 12.5 µM; 0.15% of 96,000 active;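 active = mean replicate inhibition above about 25%, with at least 55% of replicates also reaching it, limit read from the data, passing the limit was not always enough; inconclusive = only one of those two conditions met; inactive = neither condition met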
#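 Material: GST-tagged GASC-1 (JMJD2C) catalytic fragment, aa 2-372. Input: enzyme final amount 10 nM. Medium: HEPES buffer, pH 7.5, plus ascorbate. Reagent: H3K9me3 peptide substrate, Fe(II), 2-oxoglutarate. Doses: single dose. Times: reaction 30 min RT, detection step 1 h RT. Measured by: LANCE TR-FRET. Evaluation: Fall in 671/618 emission ratio as inhibition.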
# T cruzi growth-1 = T. cruzi proliferation inhibition | T. cruzi beta-gal in NIH3T3, GalScreen luminescence, 90 h | inhibition, % at 8.34 µM | AID 624255 | 5.9% of 77,000 active;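 active = mean inhibition above about 93%, with at least 55% of replicates each passing it, limit read from the data, passing the limit was not always enough; inconclusive = only one of those two conditions holds; inactive = neither condition holds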
# IDH1 R132H inh = inhibitors of human IDH1 R132H | O75874 | IDH1 R132H reductase, diaphorase/resazurin fluorescence, 60 min | inhibition, % at 10 µM | 0.18% of 70,000 active | AID 624101; in the data active = inhibition above about 34%; inconclusive = no clear call, values can overlap the other calls; inactive = below about 11%;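 note: 0% = DMSO and 100% = no enzyme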
# Target sequence (O75874 whole entry R132H): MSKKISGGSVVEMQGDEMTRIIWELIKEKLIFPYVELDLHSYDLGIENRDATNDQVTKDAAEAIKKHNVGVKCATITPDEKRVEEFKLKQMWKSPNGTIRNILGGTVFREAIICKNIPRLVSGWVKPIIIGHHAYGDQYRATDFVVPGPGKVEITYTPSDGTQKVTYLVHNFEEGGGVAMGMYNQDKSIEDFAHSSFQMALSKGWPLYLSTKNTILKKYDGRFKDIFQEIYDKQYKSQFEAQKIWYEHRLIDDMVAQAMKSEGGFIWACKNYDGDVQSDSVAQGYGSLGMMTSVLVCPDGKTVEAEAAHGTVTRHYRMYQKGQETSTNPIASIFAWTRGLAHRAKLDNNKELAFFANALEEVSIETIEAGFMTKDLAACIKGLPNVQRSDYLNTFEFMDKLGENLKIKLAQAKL
# T cruzi growth-2 = inhibitors of T. cruzi proliferation. shares compounds with T cruzi growth-1. T. cruzi beta-gal in NIH3T3, GalScreen luminescence, 90 h. inhibition, % at 8.35 µM. 72% of 5,600 active. AID 651739;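 active = mean replicate inhibition above about 95% and at least 55% of replicates individually reaching it, limit read from the data; inconclusive = only one of the two criteria is met; inactive = neither criterion is met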
# T cruzi growth-3 = Trypanosoma cruzi proliferation inhibition; inhibition, % at 2.09 µM; 21% of 5,600 active; AID 651740; shares compounds with T cruzi growth-1; T. cruzi beta-gal in NIH3T3, GalScreen luminescence, 90 h;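 active = mean inhibition above about 95%, with at least 55% of replicates also reaching it, limit read from the data; inconclusive = meets just one of the two conditions; inactive = meets neither condition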;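 note: plate controls were neutral control median for no effect and positive control median for full effect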
# 3T3 cytotox = kills mouse NIH/3T3 fibroblasts; 14% of 5,600 active; NIH/3T3 viability, CellTiter-Glo ATP luminescence, 90 h; AID 651742; cytotoxicity (signal decrease), % at 8.35 µM; shares compounds with T cruzi growth-1;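 active = mean signal decrease across replicates above about 35% based on untreated-well scatter, with enough replicates individually passing, limit read from the data; inconclusive = no rule stated though some were filed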;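 note: 0% = median of neutral control wells and 100% = median of positive control wells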
# NIH3T3 tox 2 = kills mouse NIH/3T3 fibroblasts | NIH/3T3 viability, CellTiter-Glo ATP luminescence, 90 h | inhibition, % at 24.9 µM | shares compounds with T cruzi growth-1 | 56% of 5,600 active;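 active = mean loss of cell viability signal at or above a set limit, and enough replicates individually reaching it; inconclusive = meets only the mean limit or only the replicate share; inactive = meets neither condition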;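 note: 0% = median of neutral control wells and 100% = median of positive control wells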
# Numbers without * were called inactive; ? = inconclusive; / = not tested or not shown; ! = not confirmed by another sample.
SMILES,KDM4C inh,T cruzi growth-1,IDH1 R132H inh,T cruzi growth-2,T cruzi growth-3,3T3 cytotox,NIH3T3 tox 2
C=C1C2CCC3[C@]4(C)CCC[C@@](C)(C(=O)O)C4CC[C@]3(C2)[C@H]1OC(C)=O (some centres not stated),/,/,0,/,/,/,/
COCC#Cc1ccc([C@@H]2[C@H](CO)N3CCCCN(S(=O)(=O)c4ccc(OC)cc4)C[C@@H]23)cc1,-1,87,/,/,/,/,/
C[C@@H]1CCCCO[C@@H](CN(C)C(=O)Nc2cccc3ccccc23)[C@@H](C)CN([C@H](C)CO)C(=O)c2cc(NS(=O)(=O)c3cccs3)ccc2O1,-1,86,/,/,/,/,/
CCCC#Cc1ccc2c(c1)O[C@H](CN(C)C(=O)Nc1ccc(OC)cc1)[C@@H](C)CN([C@@H](C)CO)S2(=O)=O,0,113*,-4,112*,71,28,-15
N#C[C@H]1[C@H](c2ccc(-c3cncnc3)cc2)[C@@H](CO)N1C(=O)C1CCOCC1,0,33,/,/,/,/,/
Cc1ccc(S(=O)(=O)N(C)C[C@H]2OCCCC[C@H](C)Oc3ccc(NC(=O)Nc4ccc(F)cc4)cc3C(=O)N([C@H](C)CO)C[C@H]2C)cc1,0,/,1,/,/,/,/
C[C@@H]1CN([C@H](C)CO)C(=O)c2cc(C#CCN(C)C)cnc2O[C@@H]1CN(C)Cc1ccc(C(=O)O)cc1,7,105*,1,-7,3,-20,-5
C[C@@H]1CN([C@@H](C)CO)C(=O)c2cc(NC(=O)Nc3cccc4ccccc34)ccc2O[C@@H](C)CCCCO[C@H]1CN(C)C,-1,99*,-14,40,-48,-1,-15
COc1ccccc1NC(=O)N1CCCCN2[C@H](CO)[C@@H](c3ccc(C#CC4CCCC4)cc3)[C@H]2C1,-2,73,/,/,/,/,/
COCC(=O)N1CC[C@@H]2[C@H]1c1cc(-c3ccc(F)cc3)ccc1N(C)[C@@H]2CO,4,106,/,/,/,/,/
COc1ccccc1S(=O)(=O)N1CC[C@@H]2[C@@H](CO)Nc3ccc(-c4ccccc4F)cc3[C@@H]21,-2,?,/,104*,86,24,41*
COc1ccccc1N1CCN(CCC(=O)Nc2ccc(Br)c(C)c2)CC1,/,/,0,/,/,/,/
CC1(C)COC(CCC/C=N/NC(=O)c2ccc(C(=O)NO)cc2)OC1,/,/,0,/,/,/,/
COc1ccc(S(=O)(=O)N(C)C[C@@H]2OCCCC[C@@H](C)Oc3ccc(NS(=O)(=O)c4cn(C)cn4)cc3C(=O)N([C@@H](C)CO)C[C@H]2C)cc1,5,2,/,/,/,/,/
Cc1ccc(-c2noc(CN(C(=O)c3cccc([N+](=O)[O-])c3)C(C)C)n2)cc1,/,/,-1,/,/,/,/
OC[C@H]1[C@H](c2ccc(-c3ccccc3F)cc2)[C@H]2CN(Cc3cccnc3)CCCCN21,0,72,/,/,/,/,/
C[C@@H]1CN([C@@H](C)CO)C(=O)c2cc(NC(=O)Nc3ccc4c(c3)OCO4)ccc2O[C@@H](C)CCCCO[C@@H]1CN(C)C,2,26,/,/,/,/,/
C[C@@H]1CN([C@@H](C)CO)S(=O)(=O)c2ccc(-c3ccc(F)cc3)cc2O[C@@H]1CN(C)C(=O)C1CCCCC1,-2,98,/,/,/,/,/
COc1ccc(NC(=O)N(C)C[C@@H]2Oc3cc(-c4ccc(C)cc4)ccc3S(=O)(=O)N([C@@H](C)CO)C[C@H]2C)cc1,0,97*,5,104*,55,-2,23
Nc1nnc(SCC(=O)Nc2cccc(Cl)c2Cl)s1,/,/,0,/,/,/,/
C[C@@H]1CCCCO[C@@H](CN(C)Cc2ccc(C(F)(F)F)cc2)[C@H](C)CN([C@H](C)CO)C(=O)c2cc(NS(=O)(=O)c3cccs3)ccc2O1,-1,114*,1,98*,114*,-10,104*
O=S(=O)(c1ccc(F)cc1)N1CCCCN2[C@@H](CO)[C@H](c3ccc(C#CC4CC4)cc3)[C@@H]2C1,1,?,/,109*,44,44*,103*
COc1c(Cl)cc(C(=O)Nc2sc3c(c2C(=O)NCc2cccnc2)CCCC3)cc1Cl,/,/,1,/,/,/,/
C[C@@H]1CCCCO[C@H](CN(C)Cc2ccc(C(F)(F)F)cc2)[C@@H](C)CN([C@H](C)CO)C(=O)c2cc(NC(=O)Nc3ccc(C(F)(F)F)cc3)ccc2O1,1,99*,1,105*,112*,0,-1
Cc1ccc(NC(=O)CNC(=O)c2ccc([N+](=O)[O-])cc2)cc1,/,/,0,/,/,/,/
